Article PMC8892239 (EFSA Journal, 2022)
Each block holds one compound with its values, some of them ahead of it.

Key:
bone marrow = assay: In vivo micronucleus assay; parameters: species or system rat; conditions: 20 mg/kg bw once by oral gavage
Procedure, shortened: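 Female rats were dosed twice by oral gavage, 24 h apart, with vehicle or 87.5, 175 or 350 mg/kg bw. Cyclophosphamide 20 mg/kg bw was given once by gavage as positive control. Five groups of five animals. Micronuclei and the PCE/NCE ratio were scored.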

[1] = Residues of EQ and metabolites/TPs in cattle tissues; assay type: in vivo
[2] = Residues of EQ and metabolites/TPs in piglet tissues; assay type: in vivo; conditions: piglets
[3] = ref Regulation (EC) No 1272/2008; cited from earlier work

SMILES: O=P1(N(CCCl)CCCl)NCCCO1 (stereo not drawn) [Cyclophosphamide, cyclophosphamide]
number of micronuclei (positive control) (bone marrow): statistically significant increase

concentration at 42 days ([1]; Holstein, bovine, liver, oral, 50 mg EQ/kg complete feed): 121 ng/g
residue in muscle, highest value ([1]; cattle, control (0 mg EQ/kg feed), 42 days, LOQs as above): ˂ LOQ
residue in muscle ([2]; control feed (0 mg EQ/kg), 42 days, mean ± SD, LOQs as above): ˂ LOQ
residue in muscle ([2]; feed with 50 mg EQ/kg for 42 days, LOQs 1.5 to 2 µg EQ, EQDM, metabolite A/kg, 0.5 µg EQI/kg): ˂ LOQ
SMILES: CCOC1=CC(=O)C2=NC(C)(C)C=C(C)C2=C1 [Metabolite A, 6‐ethoxy‐2,2,4‐trimethyl‐quinolin‐8‐one]

SMILES: CCOc1ccc(N)cc1 [p‐phenetidine]
germ cell mutagenicity classification [3]: Muta. 2
